Read-outs that look alike come from different tables or passages of the source.
What was measured:
[1] = system: laryngeal carcinoma cell line (Hep-2); test: MTT-based cytotoxicity assay, Hep-2; assay type: cell-based, human; details: read-out: Anticancer (IC50) Hep-2
Summary of the method: (§1)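 Cells seeded at 10 000/well in medium with 5% FBS and held 48 h at 37 °C, 5% CO₂, 100% humidity. Test compound at various concentrations added for 48 h under the same conditions, in triplicate, with compound-free medium as control. MTT (5 mg ml⁻¹ solution) added for 4 h at 37 °C, formazan dissolved in DMSO, A570 read. % inhibition = 100 − A(sample)/A(control) × 100.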

[2] = system: hepatocellular carcinoma cell line (HepG2); test: MTT-based cytotoxicity assay, HepG2; assay type: cell-based, human; details: read-out: Anticancer (IC50) HepG2
Summary of the method: as §1

[3] = system: breast cancer cell line (MCF-7); test: MTT-based cytotoxicity assay, MCF-7; assay type: cell-based, human; details: read-out: Anticancer (IC50) MCF-7
Summary of the method: as §1

[4] = system: human skin cancer cell line (A375); test: MTT-based cytotoxicity assay, A375; assay type: cell-based
Summary of the method: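 Cells seeded at 10 000/well in medium with 5% FBS, grown 48 h at 37 °C, 5% CO₂, then exposed to test compound at various concentrations (up to 100 μM) for 48 h, in triplicate; medium alone as control. MTT solution (5 mg ml⁻¹) added for 4 h at 37 °C, formazan dissolved in DMSO, absorbance read at 570 nm; inhibition % = 100 − (A sample/A control × 100).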

[5] = system: non-cancerous normal cell (Vero); test: MTT-based cytotoxicity assay, normal Vero cell; details: for Cytotoxicity to non-cancerous cells (in words): cell viability assay up to 100 μM, Fig. 3
Summary of the method: as §1

[6] = Homo sapiens, A-375, 48 h, read-out: Anticancer (IC50) A375, MTT, 48 hours, average of three independent experiments
[7] = MTT, 48 hours, average of three independent experiments

Compound | IC50 ([1]; Homo sapiens, HEp-2, 48 h) [µM] | IC50 ([2]; Homo sapiens, HepG2, 48 h) [µM] | IC50 ([3]; Homo sapiens, MCF7, 48 h) [µM] | IC50 [4, 6] [µM] | Cytotoxicity to non-cancerous cells (in words) [5] | IC50 [1, 7] [µM] | IC50 [2, 7] [µM] | IC50 [3, 7] [µM] | IC50 ([4]; read-out: Anticancer (IC50) A375, MTT, 48 hours, average of three independent experiments) [µM] | IC50 ([5]; read-out: Anticancer (IC50) Vero, MTT, 48 hours, non-cancerous normal cell, average of three independent experiments) [µM]
Nc1c(-c2ccc([N+](=O)[O-])cc2)nc2ccccn12 [12c, 2-(4-Nitrophenyl)imidazo[1,2-a]pyridin-3-amine] | 35 ± 2.4 | 48 ± 4.8 | > 100 | 50 ± 1.8 |  |  |  |  |  | 
CC(C)(C)Nc1c(-c2ccc(N)cc2)nc2ccccn12 [12b, 2-(4-Aminophenyl)-N-(tert-butyl)imidazo[1,2-a]pyridin-3-amine] | 11 ± 0.8 | 13 ± 1.2 | 11 ± 0.5 | 11 ± 0.07 | non-toxic to non-cancerous cells |  |  |  |  | 
CN(C)c1ccc(-c2nc3ccccn3c2N)cc1 [12j, 2-(4-(Dimethylamino)phenyl)imidazo[1,2-a]pyridin-3-amine] | 45 ± 5 | 35 ± 4.8 | 30 ± 5 | 25 ± 1.4 |  |  |  |  |  | 
COc1cccc2c1C(=O)c1c(O)c3c(c(O)c1C2=O)C[C@@](O)(C(=O)CO)C[C@@H]3O[C@H]1C[C@H](N)[C@H](O)[C@H](C)O1 [Doxorubicin, reference compound] | 10 ± 0.5 | 1.5 ± 0.09 | 0.85 ± 0.02 | 5.16 |  |  |  |  |  | 
CC(C)(C)Nc1c(-c2ccc([N+](=O)[O-])cc2)nc2ccccn12 [12a, N-(tert-Butyl)-2-(4-nitrophenyl)imidazo[1,2-a]pyridin-3-amine] | 32 ± 5.5 | 30 ± 2.5 | 55 ± 5.25 | 45 ± 2.5 |  |  |  |  |  | 
Nc1c(-c2ccc([N+](=O)[O-])cc2)nc2cnccn12 [10c, 2-(4-Nitrophenyl)imidazo[1,2-a]pyrazin-3-amine] | 45 ± 1.6 | 30 ± 1.43 | 40 ± 3.8 | 24 ± 2.48 |  |  |  |  |  | 
Nc1ccccc1-c1nc2cnccn2c1NC1CCCCC1 [10m, 2-(2-Aminophenyl)-N-cyclohexylimidazo[1,2-a]pyrazin-3-amine] | 28 ± 4.28 | 20 ± 2.15 | 44 ± 2.68 | 23 ± 1.5 |  |  |  |  |  | 
2-(2-Nitrophenyl)imidazo[1,2-a]pyrazin-3-amine [10l] |  |  |  |  |  | 64 ± 2.45 | 32 ± 4.64 | 80 ± 4.53 | 27 ± 5 | 67 ± 4.54
Nc1ccc(-c2nc3ccccn3c2N)cc1 [12d, 2-(4-Aminophenyl)imidazo[1,2-a]pyridin-3-amine] | 20 ± 5.8 | 35 ± 2.5 | 50 ± 1.82 | 38 ± 2.4 |  |  |  |  |  | 
CN(C)c1ccc(-c2nc3cnccn3c2NC(C)(C)C)cc1 [10h, N-(tert-Butyl)-2-(4-(dimethylamino)phenyl)imidazo[1,2-a]pyrazin-3-amine] | 45 ± 0.5 | 34 ± 5.5 | 50 ± 6.41 | 30 ± 2.84 |  |  |  |  |  | 
CC(C)(C)Nc1c(-c2ccccc2[N+](=O)[O-])nc2ccccn12 [12e, N-(tert-Butyl)-2-(2-nitrophenyl)imidazo[1,2-a]pyridin-3-amine] | 55 ± 0.4 | 62 ± 4.8 | > 100 | > 100 |  |  |  |  |  | 
Nc1c(-c2ccccc2[N+](=O)[O-])nc2ccccn12 [12g, 2-(2-Nitrophenyl)imidazo[1,2-a]pyridin-3-amine] | 50 ± 5.2 | > 100 | > 100 | 62 ± 2.4 |  |  |  |  |  | 
Nc1ccc(-c2nc3ccccn3c2NC2CCCCC2)cc1 [12l, 2-(4-Aminophenyl)-N-cyclohexylimidazo[1,2-a]pyridin-3-amine] | 20 ± 5.2 | 25 ± 0.2 | 35 ± 1.5 | 30 ± 0.1 |  |  |  |  |  | 
CC(C)(C)Nc1c(-c2ccc(N)cc2)nc2cnccn12 [10b, 2-(4-Aminophenyl)-N-(tert-butyl)imidazo[1,2-a]pyrazin-3-amine] | 20 ± 1.64 | 18 ± 1.32 | 21 ± 1.64 | 16 ± 0.96 | non-toxic to non-cancerous cells |  |  |  |  | 
CC(C)(C)Nc1c(-c2ccccc2N)nc2cnccn12 [10f, 2-(2-Aminophenyl)-N-(tert-Butyl)imidazo[1,2-a]pyrazin-3-amine] | 25 ± 5.2 | 20 ± 4.64 | 26 ± 2.38 | 20 ± 1.57 |  |  |  |  |  | 
CC(C)(C)Nc1c(-c2ccccc2[N+](=O)[O-])nc2cnccn12 [10e, N-(tert-Butyl)-2-(2-nitrophenyl)imidazo[1,2-a]pyrazin-3-amine] | 80 ± 1.37 | 40 ± 2.52 | 100 ± 8.64 | 34 ± 3.2 |  |  |  |  |  | 
O=[N+]([O-])c1ccc(-c2nc3ccccn3c2NC2CCCCC2)cc1 [12k, N-Cyclohexyl-2-(4-nitrophenyl)imidazo[1,2-a]pyridin-3-amine] | 30 ± 8 | 40 ± 1.5 | 52 ± 0.8 | 41 ± 5 |  |  |  |  |  | 
CC(C)(C)Nc1c(-c2ccccc2N)nc2ccccn12 [12f, 2-(2-Aminophenyl)-N-(tert-butyl)imidazo[1,2-a]pyridin-3-amine] | 28 ± 5 | 32 ± 0.1 | 24 ± 5.8 | 28 ± 1.5 |  |  |  |  |  | 
CC(C)(C)Nc1c(-c2ccc([N+](=O)[O-])cc2)nc2cnccn12 [10a, N-(tert-Butyl)-2-(4-nitrophenyl)imidazo[1,2-a]pyrazin-3-amine] | 50 ± 3.42 | 40 ± 2.52 | > 100 | 36 ± 3.1 |  |  |  |  |  | 
Nc1ccccc1-c1nc2cnccn2c1N [10g, 2-(2-Aminophenyl)imidazo[1,2-a]pyrazin-3-amine] | 22 ± 2.15 | 25 ± 4.54 | 30 ± 1.24 | 20 ± 5.8 |  |  |  |  |  | 
O=[N+]([O-])c1ccc(-c2nc3cnccn3c2NC2CCCCC2)cc1 [10j, N-Cyclohexyl-2-(4-nitrophenyl)imidazo[1,2-a]pyrazin-3-amine] | 44 ± 6.4 | 40 ± 1.4 | 24 ± 0.15 | 25 ± 5.41 |  |  |  |  |  | 
CN(C)c1ccc(-c2nc3cnccn3c2N)cc1 [10i, 2-(4-(Dimethylamino)phenyl)imidazo[1,2-a]pyrazin-3-amine] | 28 ± 3.1 | 26 ± 0.9 | 17 ± 0.52 | 16 ± 1.2 | non-toxic to non-cancerous cells |  |  |  |  | 
CN(C)c1ccc(-c2nc3ccccn3c2NC(C)(C)C)cc1 [12i, N-(tert-Butyl)-2-(4-(dimethylamino)phenyl)imidazo[1,2-a]pyridin-3-amine] | 20 ± 2.7 | 19 ± 1.3 | 17 ± 0.92 | 12 ± 0.7 | non-toxic to non-cancerous cells |  |  |  |  | 
Nc1ccc(-c2nc3cnccn3c2NC2CCCCC2)cc1 [10k, 2-(4-Aminophenyl)-N-cyclohexylimidazo[1,2-a]pyrazin-3-amine] | 34 ± 4.56 | 28 ± 2.48 | 65 ± 2.41 | 30 ± 1.5 |  |  |  |  |  | 
Nc1ccccc1-c1nc2ccccn2c1N [12h, 2-(2-Aminophenyl)imidazo[1,2-a]pyridin-3-amine] | 44 ± 1.4 | 54 ± 1.5 | 61 ± 2.4 | 55 ± 1.5 |  |  |  |  |  | 
Nc1ccc(-c2nc3cnccn3c2N)cc1 [10d, 2-(4-Aminophenyl)imidazo[1,2-a]pyrazin-3-amine] | 38 ± 2.2 | 34 ± 2.64 | 30 ± 3.32 | 25 ± 1.45 |  |  |  |  |  | 

Source: paper PMC10718296 (RSC Advances, 2023)
